A selection: hits, their analogues and other compounds. The true share with any hit is near 3.9%.
ABCB6 inh 2 = inhibitors of human ABC transporter ABCB6. K562-ABCB6 porphyrin accumulation, flow cytometry, 1 h; stronger effect = lower value. Q9NP58. 360,000 compounds, 0.19% hits. fluorescence ratio to DMSO, % at 10 µM;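 active = fluorescence ratio to DMSO below 75%, the collection mean minus 3 SD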;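 also: signal is porphyrin accumulated inside mitochondria; lower ratio means ABCB6 inhibition with less porphyrin fluorescence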
Target sequence (Q9NP58 whole entry, looked up): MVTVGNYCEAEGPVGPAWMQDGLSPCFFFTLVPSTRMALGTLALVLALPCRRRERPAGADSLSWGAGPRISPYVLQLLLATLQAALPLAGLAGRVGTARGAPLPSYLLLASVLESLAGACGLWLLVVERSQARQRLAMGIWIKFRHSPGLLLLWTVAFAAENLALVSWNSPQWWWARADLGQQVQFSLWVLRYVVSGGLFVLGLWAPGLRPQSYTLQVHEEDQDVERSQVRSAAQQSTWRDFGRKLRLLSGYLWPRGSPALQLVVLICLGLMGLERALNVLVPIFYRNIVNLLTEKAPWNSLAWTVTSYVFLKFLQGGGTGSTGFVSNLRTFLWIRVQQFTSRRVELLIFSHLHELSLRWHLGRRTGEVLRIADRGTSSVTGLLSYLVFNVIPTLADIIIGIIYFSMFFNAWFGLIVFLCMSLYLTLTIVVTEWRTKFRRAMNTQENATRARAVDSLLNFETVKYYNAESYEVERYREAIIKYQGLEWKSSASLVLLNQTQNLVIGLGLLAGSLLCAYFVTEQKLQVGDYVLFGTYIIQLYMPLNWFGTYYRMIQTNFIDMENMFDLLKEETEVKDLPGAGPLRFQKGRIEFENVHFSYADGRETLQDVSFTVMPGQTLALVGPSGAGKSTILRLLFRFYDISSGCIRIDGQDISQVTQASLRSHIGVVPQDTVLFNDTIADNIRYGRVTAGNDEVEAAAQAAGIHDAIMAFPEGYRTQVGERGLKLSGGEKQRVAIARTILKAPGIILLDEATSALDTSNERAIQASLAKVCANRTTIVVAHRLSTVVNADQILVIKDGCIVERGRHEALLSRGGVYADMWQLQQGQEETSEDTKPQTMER
SR-BI DiI inh = mouse SR-BI HDL lipid transfer inhibition. ldlA[mSR-BI] CHO cells, DiI-HDL uptake fluorescence, 3 h. inhibition, % at 12.5 µM. 320,000 compounds, 0.96% hits. AID 488896;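 active = mean replicate inhibition of at least 70% and a set share of replicates each scoring 70 or more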
AHR activator = human AHR activation. 320,000 compounds, 2.5% hits. AID 2796. activation, % at 5 µM. P35869. AHR-responsive luciferase reporter cells, luminescence; in the data active = activation above about 47%
SR-BI DiI-HDL act = activators of SR-BI mediated HDL lipid uptake; CHO ldlA[mSR-BI] cells, DiI-HDL uptake fluorescence, 3 h; 100 = double the neutral-control signal; activation, % at 12.5 µM; 320,000 compounds, 0.096% hits;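 active = mean replicate activation of at least 60% and every replicate at or above 60%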
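Material: SR-BI-overexpressing, LDLR-lacking CHO cells; schedule: compound exposure 3 h, 37 °C; reagent: DiI-labelled HDL at 10 µg/mL final; technique: bottom-read fluorescence, 550/595 nm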
FXN GAA850 act = frataxin GAA850 promoter activation | HEK293 lucGAA850 FXN promoter luciferase reporter, 24 h; percent of 10 µM SAHA response | activation, % at 6 µM | 360,000 compounds, 0.56% hits | AID 540364;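 active = activation above the average of all compounds screened plus 3 SD, cutoff fixed separately per campaign, cut at about 7.5% in these data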
HIF act = HIF pathway transcriptional activation | activation, % at 7.5 µM (by protocol) | U2OS HRE-luciferase reporter, luminescence; normalized: DMSO 0%, desferrioxamine 100% | 300,000 compounds, 0.32% hits | AID 1910;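 active = mean activation of at least 10% of the iron chelator positive control signal, with at least half of replicates also reaching 10%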
A number is an active result; – = inactive; · = no result shown.

SMILES | ABCB6 inh 2 | SR-BI DiI inh | AHR activator | SR-BI DiI-HDL act | FXN GAA850 act | HIF act
Cc1ccccc1/C=N\NC(=O)c1csnn1 | – | – | 50.7 | – | – | –
CSc1sc(C(=O)NN)c2c1C1(CCC2)SCCS1 | – | 107.3 | – | – | – | –
CCn1c2ccccc2c2cc(NC(=O)CC(C)=O)ccc21 | – | – | 57 | – | – | –
CC1CCCC(NC(=O)COC(=O)c2ccc(Cl)nc2)C1C (configuration not stated) | – | – | – | – | – | ·
CC(=O)Nc1ccc(NC(=O)C2(C)Cc3c(-c4cccc(C(F)(F)F)c4)ccnc3O2)cc1 (configuration not stated) | – | · | · | · | – | ·
COC(=O)C1=C(C(=O)OC)[C@@H]2Nc3ccccc3[C@@]23C[C@@H](C(=O)OC)N(C(=O)c2ccc(Br)cc2)C3=N1 | · | · | · | · | · | –
O=C(Nc1ccccc1)c1nc[nH]c1C(=O)NCCNC(=O)c1[nH]cnc1C(=O)Nc1ccccc1 | – | – | 76 | – | – | ·
COc1cc(OC)cc(C(=O)N(CCCN2C(=O)c3cccc4cccc(c34)C2=O)c2cccc(OC)c2)c1 | – | – | 103.3 | – | – | –
CC(C)(C)c1cc(-c2nc(N)nc(N)n2)c(O)c(C(C)(C)C)c1 | – | – | – | – | – | ·
O=C(O)CCCNc1c(C(=O)Nc2ccc(Cl)cc2)cc([N+](=O)[O-])cc1[N+](=O)[O-] | – | – | 56.3 | – | – | –
Cc1nn(-c2ccc(C(=O)O)cc2)c(=O)c2ccccc12 | – | – | – | – | – | –
O=C(Nc1ccccc1)Nc1cc(OCC(F)(F)F)cc(OCC(F)(F)F)c1 | – | 92 | · | – | – | –
CC(=O)c1cnc(Oc2cc(Cl)ccc2Cl)nc1C | – | – | – | – | – | –
CN1/C(=C/c2cccc[n+]2CCO)Sc2ccccc21 | – | – | – | – | – | –
Cc1cc(N)ccc1S(C)(=O)=O | – | – | – | – | – | –
CNc1ccccc(-c2ccc3ccccc3n2)c1=O | – | – | 50 | – | – | –
CN(C)S(=O)(=O)c1ccc(NC(=O)Cc2ccc(S(=O)(=O)N3CCOCC3)s2)cc1 | – | – | – | – | – | –
Cc1cc(/C=C2/SC(=S)N(c3ccc([N+](=O)[O-])cc3)C2=O)c(C)n1-c1cccnc1 | – | – | – | – | – | –
C/C(N)=C(/C#N)C(=O)COC(=O)CCS(=O)(=O)c1ccccc1 | – | – | – | – | – | –
COc1ccc(N(CCCN2C(=O)c3cccc4cccc(c34)C2=O)C(=O)c2cccnc2)cc1 | – | – | 75.5 | – | – | –
COc1ccccc1NC(=O)CCCNC(=O)Cn1cnc2sc(C)c(C)c2c1=O | – | – | – | – | – | –
COc1ccc(NC(=O)c2cccs2)cc1O | – | – | – | – | – | –
O=C(O)c1ccc(-n2ncc3c2/C(=C\c2cccc([N+](=O)[O-])c2)CC3)cc1 | – | – | · | – | – | ·
COc1c2occc2c(OC(C)=O)c2c(=O)cc(C)oc12 | – | – | 54 | – | – | –
Cc1cc(C(=O)Nc2ccc(Cl)cc2)c2ccccc2n1 | – | – | 66 | – | – | –
SMILES | ABCB6 inh 2 | SR-BI DiI inh | AHR activator | SR-BI DiI-HDL act | FXN GAA850 act | HIF act
Cc1cccc(N2Cc3ccc(Br)cc3C2)c1 | – | – | 48 | – | – | –
Cc1cc(N2CCCC2)ccc1/C=C1\NC(=S)N(C)C1=O | – | – | 51 | – | – | –
COc1cc(NC(=O)c2cccs2)c(OC)cc1NC(=O)c1cccs1 | – | – | 57.0 | – | – | –
Cc1ccc(-c2cc(-c3ccccc3)nc(N/N=C/c3cccnc3)n2)cc1 | – | – | 63 | – | – | –
CC(=O)Nc1cccc(-c2nc3ccccc3[nH]2)c1 | – | – | 47.4 | – | – | –
CCC(C)c1ccc(Nc2ncccc2C#N)cc1 (configuration not stated) | – | – | 61 | – | – | –
Cc1ccc(C)c(S(=O)(=O)N2CCN(Cc3ccc(O)c4ncccc34)CC2)c1 | – | – | – | – | – | 28.9
O=C(Nc1cccnc1)Nc1cccc([N+](=O)[O-])c1 | – | – | 76.7 | – | – | –
O=C(COC(=O)C1CC2C=CC1C2)Nc1ccc2c(c1)OC(F)(F)O2 (configuration not stated) | – | – | – | – | – | –
